Laboratory results reported in ChEMBL document CHEMBL1141111, “Synthesis and biological evaluation of spin-labeled alkylphospholipid analogs” (J Med Chem, 2005).

Legend:
Homo sapiens [1] = organism: Homo sapiens; assay: (§1) Hemolytic effect (100 uM) on human erythrocytes; type: functional
How it was run: (§2)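 Blood from a healthy donor was collected in EDTA, the plasma removed, and the cells washed in PBS. Each 1 mL sample held 8.59 × 10^7 erythrocytes in PBS (pH 7.5) with 100 µL of 5.5 mM glucose, plus free lipid (30 nmol) or liposomes (30 or 100 nmol). Samples were shaken 30 min at room temperature and spun at 840g. The supernatant was read with Drabkin's reagent at 540 nm. Results are % of Triton X-100 total lysis, in triplicate.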

Homo sapiens [2] = organism: Homo sapiens; assay: (§3) Hemolytic effect (30 uM) on human erythrocytes upon incubation with lipid for 30 min in pH 7.5; type: functional; how it was run: as §2
Homo sapiens [3] = organism: Homo sapiens; assay: Hemolytic effect (30 uM) on human erythrocytes upon incubation with liposomes for 30 min in pH 7.5; type: functional
How it was run: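 Washed erythrocytes from a healthy donor's EDTA blood, stored at 4 °C and used within 48 h. About 8.59 × 10^7 cells in 1 mL PBS (pH 7.5) with 5.5 mM glucose solution. Extruded LUVET (SL-APL/cholesterol/dicetyl phosphate 10:10:2), 30 nmol lipid, shaken 30 min at room temperature. Supernatant read with Drabkin's reagent at 540 nm, as % of Triton X-100 lysis, in triplicate.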

MCF7 = assay: Inhibitory concentration against MCF-7 cells gwoth; type: functional, cell-based, Homo sapiens
How it was run: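 MCF7 cells were grown in RPMI-1640 with L-glutamine and 10% heat-inactivated FCS, then seeded at 2 × 10^4 per well the day before treatment. Free or liposomal compound (APL/Ch/DCP 10:10:2, 200 nm extruded LUVs) was serially diluted 200–6.25 µM and applied for 24 h in triplicate. MTT (0.5 mg/mL) was added for 4 h, and formazan was dissolved in DMSO and read at 540 nm. IC50 comes from growth-inhibition curves versus untreated cells, mean ± SD of ≥3 independent experiments.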

[4] = as §1; type: functional; how it was run: as §2
[5] = as §3; type: functional; how it was run: as §2

Row | IC50 (MCF7; Homo sapiens, MCF7) | SMILES | Hemolysis (Homo sapiens [1]) | Hemolysis (Homo sapiens [2]) | Hemolysis (Homo sapiens [3]) | IC50 (MCF7; mcf7) | Hemolysis [4] | Hemolysis [5]
1 |  | CCCCCCC1(CCCCCCCCCCCOP(=O)([O-])OC2CC[N+](C)(C)CC2)OCC(C)(C)N1[O] (stereo not drawn) | 5.7% | 18.3% | 4.1% |  |  | 
2 |  | CCCCC1(CCCCCCCCCCCCCOP(=O)([O-])OC2CC[N+](C)(C)CC2)OCC(C)(C)N1[O] (stereo not drawn) |  |  | 3.2% | 56.4 µM | 5.3% | 16.1%
3 |  | CCCCCCC1(CCCCCCCCCCCOP(=O)([O-])OCC[N+](C)(C)C)OCC(C)(C)N1[O] (stereo not drawn) | 20.3% | 98.3% | 4.9% |  |  | 
4 | 75.8 µM | CCCCCCCCCCCCCCCCCCOP(=O)([O-])OC1CC[N+](C)(C)CC1 [PERIFOSINE] |  |  | 3.2% |  | 93.5% | 98.1%
5 |  | CCCCCCCCCCCCCC1(CCCCOP(=O)([O-])OC2CC[N+](C)(C)CC2)OCC(C)(C)N1[O] (stereo not drawn) | 17.9% | 99% | 6.6% |  |  | 
6 |  | CCCCCCCCC1(CCCCCCCCCOP(=O)([O-])OC2CC[N+](C)(C)CC2)OCC(C)(C)N1[O] (stereo not drawn) | 5.9% | 34.6% | 3.7% |  |  | 
7 |  | CCCCCCCCCCCC1(CCCCCCOP(=O)([O-])OC2CC[N+](C)(C)CC2)OCC(C)(C)N1[O] (stereo not drawn) | 6.7% | 95.2% | 4.4% |  |  | 
